From publication PMC9624268 (Translational Vision Science & Technology, 2022)
Like-named read-outs stand apart in the source and are kept apart here.

How the values were obtained:
[1] = assay type: in vivo, rabbit
[2] = GLP toxicology study, ophthalmic findings in rats; assay type: in vivo, rat; conditions: oral administration, 1 month, 3 months, 6 months
[3] = assay type: in vivo, rabbit; remark: listed apart in the source
rodent factor D = conditions: stated in discussion, no reference given; cited from earlier work
[4] = GLP toxicology study, ophthalmic findings and ERG in dogs; assay type: in vivo, dog
[5] = tested on: choroidal neovascularization; conditions: mice, cited from earlier work
[6] = pigmented rats, single oral dose 10 mg/kg; cited from earlier work
[7] = assay type: in vivo, rat; conditions: albino rats, single oral dose 20 mg/kg, whole-body autoradiography
Summary of the method: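 Male albino Wistar Han rats (n = 3) got a single oral dose of 20 mg/kg [14C]-labelled test compound. It was suspended on the day of dosing in PEG 400:saline:DMSO 60:36.3:3.7 (v:v:v). Carcasses were frozen in hexane/dry ice, stored at or below −20°C, and cut into ~40 μm sagittal sections. Imaging was at 50 μm resolution. Radioactivity was quantified by image densitometry as μg equivalents/g.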

[8] = assay type: in vivo, rat; conditions: single oral dose 20 mg/kg
Summary of the method: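 Male pigmented Long–Evans rats (n = 10) got a single oral dose of 20 mg/kg [14C]-labelled test compound in PEG 400:saline:DMSO 60:36.3:3.7 (v:v:v), prepared on the day of dosing. Frozen carcasses were cut into ~40 μm sagittal sections and imaged at 50 μm resolution. Densitometry gave μg equivalents/g, and tissue t1/2 came from noncompartmental analysis.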

Compound: CC(=O)c1nn(CC(=O)N2C[C@H](F)C[C@H]2C(=O)Nc2cccc(Br)n2)c2ccc(-c3cnc(C)nc3)cc12 [Danicopan]
- AUClast ([1]; DB rabbit, single oral dose 15 mg/kg, choroid/BrM/RPE, mean): 37,400 h·ng/g
- AUClast ([1]; DB rabbit, single oral dose 15 mg/kg, neural retina, mean): 998 ng·h/g
- MRTlast ([1]; DB rabbit, single oral dose 15 mg/kg, neural retina, mean, 15 mg/kg): 7.83 h
- dose-exposure relationship, plasma and neural retina ([1]; DB rabbits, 7.5, 15 and 50 mg/kg/dose twice daily for 15 days (data not shown)): approximate dose linearity
- time through which exposure was detected in plasma after the last dose ([1]; DB rabbits, 7.5, 15 and 50 mg/kg/dose twice daily for 15 days, plasma): 24 h
- dose-exposure relationship, choroid/BrM/RPE ([1]; DB rabbits, between 15 and 50 mg/kg/dose twice daily for 15 days (data not shown)): less-than-dose proportionality
- Cmax ([1]; Dutch Belted, rabbit, choroid/BrM/RPE, po, 15 mg/kg, DB rabbit, single oral dose 15 mg/kg, mean): 917 ng/g
- MRT last ([1]; Dutch Belted, rabbit, choroid/BrM/RPE, po, 15 mg/kg, MRTlast, DB rabbit, single oral dose 15 mg/kg, mean): 49.7 h
- Cmax ([1]; Dutch Belted, rabbit, neural retina, po, 15 mg/kg, DB rabbit, single oral dose 15 mg/kg, mean): 145 ng/g
- clinical or histopathological ophthalmic findings [2]: no clinical or histopathological ophthalmic findings
- AUClast ([3]; NZW rabbit, single oral dose 15 mg/kg, choroid/BrM/RPE, mean): 1010 ng·h/g
- AUClast ([3]; NZW rabbit, single oral dose 15 mg/kg, neural retina, mean): 665 ng·h/g
- MRT last ([3]; New Zealand White, rabbit, choroid/BrM/RPE, po, 15 mg/kg): 5.87 h
- Cmax ([3]; New Zealand White, rabbit, choroid/BrM/RPE, po, 15 mg/kg, NZW rabbit, single oral dose 15 mg/kg, mean): 172 ng/g
- MRT last ([3]; New Zealand White, rabbit, neural retina, po, 15 mg/kg): 1.49 h
- Cmax ([3]; New Zealand White, rabbit, neural retina, po, 15 mg/kg, NZW rabbit, single oral dose 15 mg/kg, mean): 200 ng/g
- MRT last ([3]; New Zealand White, rabbit, plasma, po, 15 mg/kg): 4.01 h
- AUC(0-t) ([3]; New Zealand White, rabbit, plasma, po, 15 mg/kg, AUClast, NZW rabbit, single oral dose 15 mg/kg, mean): 1430 ng·h/mL
- Cmax ([3]; New Zealand White, rabbit, plasma, po, 15 mg/kg, NZW rabbit, single oral dose 15 mg/kg, mean): 310 ng/mL
- inhibitory effect on rodent factor D (rodent factor D): lack of an inhibitory effect
- clinical or histopathological ophthalmic findings ([4]; oral administration, 14 days, 3 months, 9 months, GLP): no clinical or histopathological ophthalmic findings
- electroretinography (ERG) abnormalities ([4]; week 38, compared to pretreatment ERG): no abnormalities were detected

Compound: Cc1ccc(Nc2nccc(N(C)c3ccc4c(C)n(C)nc4c3)n2)cc1S(N)(=O)=O [Pazopanib]
- plasma levels ([5]; 3 days after a single loading dose 10 mg/kg): undetectable
- choroidal neovascularization lesion size ([5]; single loading dose 10 mg/kg, up to 2 weeks after choroidal neovascularization induction): significantly reduced
- time detected in melanin-containing tissues including the uveal tract [6]: up to 35 days

Compound: [^14C]-danicopan
- radioactivity in most tissues at 24 hours postdose [7]: nonquantifiable
- time postdose at which radioactivity remained quantifiable in uveal tract ([8]; pigmented rats, uveal tract (28 days)): 672 h
- radioactivity in most tissues at 24 hours postdose ([8]; pigmented rats, whole-body autoradiography): nonquantifiable
- radioactivity in plasma and whole blood ([8]; after 8 hours postdose): undetectable
